This note sets out measurements from ChEMBL document CHEMBL3286175, “Cytotoxic alkylated hydroquinone, phenol, and cyclohexenone derivatives from Aspergillus violaceofuscus Gasperini” (2014).

Holding throughout (type): functional
In experiment [1] the test system is MCF7. Description: Cytotoxicity against human MCF7 cells assessed as cell viability after 24 hrs by WST-1 assay. The settings on record: MCF7, 24 h, read-out: LD50 (the source's name). The method in brief: (§1)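 Cells from ATCC grown in McCoy's 5A with 10% FBS, penicillin (100 units/mL) and streptomycin (100 μg/mL) at 37 °C, 5% CO2. Seeded at 1 × 10^4 cells per well with a range of compound concentrations for 24 h. Viability read by WST-1. LD50 values reported as mean ± SD (n = 5).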
A general note: Tetrazolium assays rely on reduction of a dye to a coloured formazan, in cell work by metabolically active cells.

The subject of experiment [2] is Jurkat. Briefly: Cytotoxicity against human Jurkat cells assessed as cell viability after 24 hrs by WST-1 assay. As to conditions: read-out: LD50 (the source's name). The method in brief:
as §1

In experiment [3] the test system is RAW264.7. Briefly: Cytotoxicity against mouse RAW264.7 cells assessed as cell viability after 24 hrs by WST-1 assay. The settings on record: RAW264.7, 24 h, read-out: LD50 (the source's name). The method in brief:
as §1

The subject of experiment [4] is HeLa. Description: Cytotoxicity against human HeLa cells assessed as cell viability after 24 hrs by WST-1 assay. As to conditions: read-out: LD50 (the source's name). Put shortly: as §1
Experiment [5] deals with HCT-116. Briefly: Cytotoxicity against human HCT116 cells assessed as cell viability after 24 hrs by WST-1 assay. The settings on record: HCT-116, 24 h, read-out: LD50 (the source's name). Put shortly:
as §1

Experiment [6] concerns MOLT-4. Briefly: Cytotoxicity against human MOLT4 cells assessed as cell viability after 24 hrs by WST-1 assay. The settings on record: MOLT-4, 24 h, read-out: LD50 (the source's name). The method in brief: as §1

Turning to `CCCCCCCc1c(O)ccc(O)c1CO`, the CC50 is 93 µM in experiment [1]; 8.2 µM in experiment [2]; 20.1 µM in experiment [3]; 77.6 µM in experiment [4]; 61.8 µM in experiment [5]; 5.9 µM in experiment [6].
With `CCCCCCC(O)c1c(O)ccc(O)c1CO` (stereo not drawn), the CC50 in experiment [1] is greater than 100 µM; in experiment [2] it was greater than 100 µM; in experiment [3] it was 55.4 µM; in experiment [4] it was greater than 100 µM; in experiment [5], 69.7 µM; in experiment [6], greater than 100 µM.
Regarding `CCCCC/C=C/C1=C(CO)C(=O)C[C@H](O)[C@@H]1O`, the CC50 in experiment [1], in experiment [2], in experiment [3], in experiment [4], in experiment [5] and in experiment [6] was greater than 100 µM throughout.
`CCCCCCC(O)c1cccc(O)c1CO` (stereo not drawn): the CC50 in experiment [1] was greater than 100 µM; in experiment [2], 8.3 µM; in experiment [3], 26.2 µM; in experiment [4] it was 64.2 µM; in experiment [5], 66 µM; in experiment [6], 6.2 µM.
Turning to `Nc1ccn([C@@H]2O[C@H](CO)[C@@H](O)C2(F)F)c(=O)n1` [GEMCITABINE], the CC50 in experiment [1] was 0.004 µM; in experiment [2] it was 0.012 µM; in experiment [3], 0.005 µM; in experiment [4] it was 0.023 µM; in experiment [5] it was 0.005 µM; in experiment [6] it was 0.008 µM.
Take `CCCCC/C=C/C1=C(CO)C(=O)[C@H]2O[C@H]2[C@@H]1O`: the CC50 in experiment [1] came to 75 µM; in experiment [2] it was 20 µM; in experiment [3], 6.5 µM; in experiment [4], 77.8 µM; in experiment [5] it was 6.4 µM; in experiment [6] it was 11.2 µM.
As to `CCCCC/C=C/c1c(O)ccc(O)c1CO`, the CC50 in experiment [1] was 14.8 µM; in experiment [2], 3.1 µM; in experiment [3] it was 5.6 µM; in experiment [4] it was 24.6 µM; in experiment [5], 5.8 µM; in experiment [6], 3 µM.
For `CCCCC/C=C/C1=C(CO)[C@H](O)[C@H]2O[C@H]2[C@@H]1O`, the CC50 in experiment [1], in experiment [2], in experiment [3], in experiment [4], in experiment [5] and in experiment [6] was greater than 100 µM throughout.
